# Assay: Toxicity liver stage against HepG2, at 10uM
# Assay type: cell-based
# Parameters: test concentration 10 uM, cell line HepG2-A16-CD81EGFP
# Conditions: human, HepG2-A16-CD81EGFP cells; read-out: INHIBITION
# Summary of the method: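 Uninfected HepG2-A16-CD81EGFP cells, 3 × 10^3 per well, 1536-well, plated on prespotted compound at 10 μM final, parasite-free screening media added to match infected plates; puromycin 10 μM positive, DMSO 0.5% negative; run in parallel with 48 h PbLuc assay at 37 °C, 5% CO2; viability by CellTiter-Glo luminescence, normalized to controls.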
row,Structure (SMILES),cytotoxicity at 10 µM
1,O=C(CN1CCOCC1)Nc1ncc(Br)cc1Br,10.2%
2,C1CN(CCN2CCOCC2)CCN1,-11.5%
3,CC(C)(C)CNC[C@H]1Cn2c(-c3ccccc3)cnc2CO1,-9.14%
4,O=C(O)CCn1ccc(=O)c2ccccc21,0.148%
5,O=C(Nc1cc(C(F)(F)F)ccc1Cl)c1ccc(N2CCCC2)nn1,-4.43%
6,O=S(=O)(c1cccs1)N1CCC(c2nc(-c3cccs3)no2)CC1,6.14%
7,CC(C)(C)NC(=O)NCc1cnn2ccccc12,-11.9%
8,CC(=O)N1CCC(c2nn(C)c(=O)n2-c2ccccc2)CC1,-2.05%
9,Cc1csc(C(=O)NCCn2nc(-n3cncn3)ccc2=O)c1,2.06%
10,Cc1cccc(CN2CC3(CCN(C(=O)C4CC4)CC3)OCC2=O)n1,-4.67%
11,O=C(CCn1ccc2cc(Br)ccc21)/N=c1\[nH]nc(C2CCCO2)s1 (configuration not stated),-2.31%
12,CN(C)c1ccc(-c2cc(=O)n3c(n2)CCCCC3)cc1,-13.1%
13,c1coc(CN2Cc3nccn3CC(Cn3cncn3)C2)c1 (configuration not stated),-7.18%
14,Cc1cccc(N2CC(c3nnc(N)s3)CC2=O)c1 (configuration not stated),3.79%
15,CCN1CCCC(O)(CN(C)Cc2ccc(C)o2)C1 (configuration not stated),-3.65%
16,CCn1nccc1CN(C)C(=O)Cn1cc2c(n1)c(C)nn2CC,15.4%
17,COCc1nc(N(C)C)ncc1C(=O)Nc1cc(C)cc(C)c1,6.89%
18,Cc1nn(C)c2c(NCc3cccnc3)nc(C3CC3)nc12,-9.84%
19,CC(=O)N[C@H]1CCO[C@@H](c2cccc(NC(=O)c3ccc(=O)[nH]n3)c2)C1,4.46%
20,CCC(=O)N1CCCC1(C)c1nc(C)no1 (configuration not stated),1.34%
21,c1ccc2ncc(CC3CCNC3)cc2c1 (configuration not stated),-1.67%
22,CN(C)C(=O)CN1CCCC(c2cncc(-c3cccc(Cl)c3)n2)C1 (configuration not stated),24%
23,Cc1ccc(CN2CCCC2(C(N)=O)c2cnccn2)c(C)c1 (configuration not stated),4.11%

row,Structure (SMILES),cytotoxicity at 10 µM
1,Cc1nc(C2CCCN(C(=O)c3ccncc3)C2)c2sccn12 (configuration not stated),-10.4%
2,Cn1nc(C2CN(S(C)(=O)=O)C2)c2nccnc21,-13.2%
3,CO[C@H]1CN(Cc2ccc(F)c(F)c2)C[C@@]12CCCO2,-5.52%
4,CCc1noc(C)c1C(=O)N1CCC(c2[nH]ncc2S(C)(=O)=O)C1 (configuration not stated),-6.94%
5,O=C(c1ccc(Cl)cc1)N1CCn2c(nn(-c3ccc(Cl)cc3)c2=O)C1,10.9%
6,CC(C)(C)c1nc(CN(Cc2ccccc2F)C2CCCCC2)no1,-2.65%
7,COc1ccc(C(C)NCc2scnc2C)cc1Cn1cccn1 (configuration not stated),-3.53%
8,CC(C)NC1CCN(CCc2ccc3c(c2)CCO3)CC1,-21.8%
9,Cc1nc(Cn2cncc(Br)c2=O)no1,-12.2%
10,COc1ccc(Cl)cc1CCNC(=O)N(C)CC1CCOC1 (configuration not stated),7.17%
11,CCc1nnc(CS(=O)(=O)c2ccc(C)cc2)n1C,7.05%
12,CNC(=O)c1cccc(CN2CCN(c3ccncc3)CC2)c1,-19.7%
13,CCN(C)Cc1cccc(CNC(=O)CSCc2ccncc2)c1,4.31%
14,Cc1cnn(CCNCc2c(C(C)C)nn(C)c2Cl)c1,-14%
15,FC(F)(F)c1cc(C2CCCN(Cc3cccnc3)C2)n[nH]1 (configuration not stated),-45.7%
16,O=C(Cn1cc(C2CC2)nn1)N(Cc1cccs1)CC1CCCO1 (configuration not stated),-4.58%
17,CCC(NCCn1cc(C)cn1)C(=O)Nc1cc(C)on1 (configuration not stated),4.52%
18,CN1CCN(CCNC(=O)C(OC2CCCC2)c2ccccc2)CC1 (configuration not stated),-9.43%
19,COC(=O)c1ccc(OCC(=O)N(C)Cc2ccsc2)c(OC)c1,5.98%
20,O=c1oc(-c2cccs2)nn1CC(O)c1ccccc1F (configuration not stated),-14.7%
21,Cc1ccc(C(=O)N2CCSCC2)cc1NC(=O)NCC1CCC1,3.07%
22,CC(C)c1ncncc1C(=O)NCCN1CCCCCC1,5.15%
23,COC(=O)CNC(=O)C(C)Oc1ccccc1C(F)(F)F (configuration not stated),6.08%

row,Structure (SMILES),cytotoxicity at 10 µM
1,O=C(CC1CN(Cc2ccccc2)CCO1)NC1CCSCC1 (configuration not stated),-15.1%
2,COCc1cccc(NC(=O)NCc2ncc(C)c(OC)c2C)c1,-1.21%
3,CC(O)(CNC(=O)c1cccnc1-n1cccn1)c1cccs1 (configuration not stated),7.9%
4,Cc1nc(CN2CCCN(Cc3nc4c(F)cccc4[nH]3)CC2)no1,0.601%
5,CN(C)c1ncccc1CNCc1ccc(N2CCOCC2)cc1,5.95%
6,O=C(CCc1cccc(Cl)c1)NS(=O)(=O)Cc1ccon1,8.76%
7,CN1CCOC(C(=O)N2CCC3(CCCC3)CC2)C1 (configuration not stated),-1.52%
8,CCC(C#N)NC(=O)c1ccc(Oc2cccnc2)cc1 (configuration not stated),-5.82%
9,c1ccc(-c2noc(CN3CCC(c4ccn[nH]4)CC3)n2)cc1,-1.19%
10,CCc1nc(CN2CCCN(Cc3cnn(C)c3)CC2)no1,-2%
11,Cc1ccccc1C(=O)Nc1cnn(CC(=O)NC2CCCC2)c1,-18.4%
12,COC(=O)C(C)(C)NC(=O)C1CC(=O)N(C)C1 (configuration not stated),-8.92%
13,Cc1nc(C)c(C(=O)N2CCC(Nc3cccnc3)CC2)s1,-6.75%
14,O=C(CCc1cscn1)NS(=O)(=O)c1ccc2ccccc2c1,-13.1%
15,Cc1noc(C)c1C(=O)N1C[C@@H]2CN(Cc3cccnc3)CCO[C@@H]2C1,5.75%
16,O=c1c(-c2ccnc(N3CCCC[C@@H]3CO)n2)cnc2sccn12,-10.3%
17,CCn1ncnc1CN1CCC(CNC(=O)c2ccccc2C#N)C1 (configuration not stated),13.2%
18,COc1ccc(F)cc1-n1cnc(CCNC(C)=O)c1,13.7%
19,COc1cccc(N2CCN(Cc3cccc(CCN)c3)CC2=O)c1,-1.42%
20,CCc1nc(C)c(C2CC(=O)Nc3c2c(C(C)(C)C)nn3C)[nH]1 (configuration not stated),2.63%
21,CCCc1ccc(CN2CCC3(CC2)CNC(=O)C3)o1,-3.71%
22,OCCN(Cc1ccccc1)Cc1nc(-c2ccc3c(c2)OCO3)no1,4.74%
23,CCNc1ncc(C(=O)NCc2csc(C)n2)cn1,12.5%

row,Structure (SMILES),cytotoxicity at 10 µM
1,CN(Cc1cccc(-n2cccn2)c1)Cc1c[nH]cn1,5.67%
2,O=C(O)c1ccccc1C1CCN(C2CCN(c3ccccc3)CC2)C1 (configuration not stated),-14.5%
3,CCC(CO)N(Cc1cccnc1)C(=O)c1ccc(C)[nH]c1=O (configuration not stated),-3.95%
4,CC(C)N1CCC2(CC1)CC(=O)N(Cc1cc(F)cc(F)c1)C2,9.03%
5,CC(=O)N1CCC(N2CCOC(CC3CCCCC3)C2)CC1 (configuration not stated),6.46%
6,CN(C)C(=O)Cc1ccc(-c2cccc3c2CCNC3)cc1,2.28%
7,Cc1ccc2nc(C(=O)N3CC(n4nc(C)cc4C)C3)cn2c1,5.53%
8,COc1ccc(C(=O)N2C[C@@H](O)[C@H](NCc3cnc(C)cn3)C2)cc1,3.34%
9,COCCN(C)C[C@H]1C[C@@H](CO)CN(C(=O)c2ccn(C)c(=O)c2)C1,2.14%
10,CCC1CN(Cc2nc(C(C)C)no2)CCC(=O)N1Cc1ccccc1 (configuration not stated),5.08%
11,Nc1cc(-c2cc(O)cc(C(=O)O)c2)c2cc[nH]c2n1,6.77%
12,Cc1cc2[nH]c(CN3CCOC(c4ccc(Cl)cc4)C3)cc(=O)n2n1 (configuration not stated),1.91%
13,Cc1ccc(OC2CCN(C(=O)Cc3c(C)[nH]c(=O)[nH]c3=O)CC2)cc1,6.45%
14,Cn1cc(CN2CCC(CCC(=O)NC3CC3)CC2)cn1,9.27%
15,COCCn1ccnc1C1CCCN(C(=O)c2ccncc2F)C1 (configuration not stated),0.0773%
16,Cc1ccc2nc(N3CCN(CC(=O)NC(C)C)CC3)cc(C)c2c1,-14.7%
17,Cc1ncccc1OC1(C(=O)NCCNc2ccccc2)CCNCC1,-12.4%
18,CCOCCn1c(=O)[nH]c2cc(C(=O)N(C)Cc3nc(C)cs3)ccc21,-10.6%
19,CC(C)(C)C(Cn1cccn1)NC(=O)c1ccco1 (configuration not stated),-5.5%
20,CCC(CCN)n1ccc(C(F)(F)F)n1 (configuration not stated),-11.2%
21,Fc1ccc(CN2CCC(c3n[nH]c4nccnc34)CC2)cc1F,-11.8%
22,CCOc1ccc(Cl)c(C(=O)NCCS(N)(=O)=O)n1,-8.72%
23,Cc1cnn(CC2CN(Cc3nc(C)c4ccccc4n3)CCO2)c1 (configuration not stated),-35.6%

row,Structure (SMILES),cytotoxicity at 10 µM
1,CCc1nncn1CCNC(=O)N1CCN(Cc2ccccc2)CC1,3.84%
2,Cc1ocnc1C(=O)N1CCCN(Cc2cscn2)CC1,-7.22%
3,COCCOc1ccccc1C(=O)N(C)Cc1ncc(C)c(OC)c1C,-1.61%
4,CC(C)c1n[nH]c(C2CN(Cc3nnc(C4CC4)n3C)CCO2)n1 (configuration not stated),-10.3%
5,Cc1cccc(-n2c(C)cc(C(=O)N3CCn4c(C)nnc4C3)c2C)c1,-4.86%
6,CC(C(=O)N1CCCN(c2ncccc2C#N)CC1)n1cccn1 (configuration not stated),-4.3%
7,CCNc1cc2c(nn1)CCN(C(=O)c1cc3nc(C)ccc3o1)C2,-3.85%
8,NC(=O)c1csc(C(=O)N2CCCC(n3ccnc3)C2)c1 (configuration not stated),-2.07%
9,Cc1nc(Cc2ccc(F)cc2)cc(C2COCCN2)n1 (configuration not stated),3.44%
10,COc1ccc(CC(=O)N2C[C@@H]3COC[C@]3(CN(C)C)C2)cc1,-3.01%
11,CO[C@@H]1CCN(Cc2c(C)noc2C)[C@@H]2CN(Cc3ccco3)C[C@@H]21,8.64%
12,CCC1=N[C@@]2(CC[C@@H]3CN(Cc4ccc(Cl)cc4)C[C@@H]32)C(=O)N1,3.6%
13,c1cnc2c(c1)cc([C@H]1CCCO1)n2CCN1CCCCC1,4.99%
14,Cn1cc(CN2CCC[C@]3(C[C@@H](Oc4ncccc4F)CO3)C2)cn1,9.66%
15,COc1c(CNCc2cccc(CN(C)C)c2)c(C)nn1C,-9.95%
16,c1cncc(COCc2nnc3n2CCN(Cc2ccoc2)C3)c1,-11.2%
17,CC(C)N1CCOCC2(CCCN(C(=O)CCc3cccnc3)C2)C1 (configuration not stated),2.66%
18,Cc1ccsc1CN1CCc2nc3ccsc3c(=O)n2CC1,8.52%
19,CN1C(=O)[C@@H]2CC[C@H]1CN(C(=O)c1csc(Cc3ccccc3)n1)C2,3.75%
20,CN1C[C@@H]2CC[C@H]1CN(C(=O)COCc1nc3ccc(F)cc3[nH]1)C2,-1.88%
